The values that follow come from ChEMBL document CHEMBL4715765, “Fluoro analogs of bioactive oxy-sterols: Synthesis of an EBI2 agonist with enhanced metabolic stability” (Bioorg Med Chem Lett, 2016).

SMILES strings stand for the structures. Some results are limits rather than exact numbers.

In series [1] the target is T1, G-protein coupled receptor 183 (Homo sapiens, UniProt P32249). The experiment in a line: Agonist activity at Go2-q-coupled EBI2 (unknown origin) expressed in COS7 cell membranes assessed as stimulation of [35S]GTPgammaS binding preincubated for 20 mins followed by [35S]GTPgammaS addition and measured after 1 hr by scintillation counting analysis. It is filed as functional, Membrane. Summed up:
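[35S]GTPγS binding measured in membranes of COS7 cells transiently transfected with human, rat or mouse EBI2, with receptor coupled through Go2. Compounds tested as concentration-response series (log M plots) to give EC50 and % Emax for each species' receptor.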
In general terms: GTPγS resists hydrolysis and so accumulates on activated G proteins.

The nature of series [2]: Cmax in mouse at 20 mg/kg, sc. To be noted: in vivo. It is filed as ADME, organism-based. Also on record: route subcutaneous, dose 20 mg/kg.
Series [3] can be described thus: Tmax in mouse at 20 mg/kg, sc. It is filed as ADME, organism-based. To be noted: in vivo.
The target in series [4] is T1, G-protein coupled receptor 183. Nature of the series: Agonist activity at Go2-q-coupled human EBI2 expressed in COS7 cell membranes assessed as stimulation of [35S]GTPgammaS binding preincubated for 20 mins followed by [35S]GTPgammaS addition and measured after 1 hr by scintillation counting analysis. It is filed as functional, Membrane. The gist of the method:
(§1)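 [35S]GTPγS binding measured on COS7 cells transiently transfected with human, rat or mouse EBI2, using a Gαo2 chimera set-up. Concentration-response testing ran up to a top concentration of 1. EC50 and % Emax were taken from the curves, with Emax referenced to 7α,25-OHC.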

Series [5] addresses G-protein coupled receptor 183 (Rattus norvegicus, UniProt D4A7K7). Nature of the series: Agonist activity at Go2-q-coupled rat EBI2 expressed in COS7 cell membranes assessed as stimulation of [35S]GTPgammaS binding preincubated for 20 mins followed by [35S]GTPgammaS addition and measured after 1 hr by scintillation counting analysis. Also on record: species or system Membrane. Summed up:
as §1

Series [6] addresses G-protein coupled receptor 183 (Mus musculus, UniProt Q3U6B2). The experiment in a line: Agonist activity at Go2-q-coupled mouse EBI2 expressed in COS7 cell membranes assessed as stimulation of [35S]GTPgammaS binding preincubated for 20 mins followed by [35S]GTPgammaS addition and measured after 1 hr by scintillation counting analysis. It is filed as functional, Membrane. Summed up:
as §1

Series [7] deals with T1, G-protein coupled receptor 183. Nature of the series: Agonist activity at Go2-q-coupled human EBI2 expressed in COS7 cell membranes assessed as stimulation of [35S]GTPgammaS binding at 1 uM preincubated for 20 mins followed by [35S]GTPgammaS addition and measured after 1 hr by scintillation counting analysis relative to control. It is filed as functional. The settings on record: Membrane, filed as agonist, time 80.0 min. Summed up:
as §1

Series [8] concerns the target G-protein coupled receptor 183 (Rattus norvegicus) (UniProt D4A7K7). Nature of the series: Agonist activity at Go2-q-coupled rat EBI2 expressed in COS7 cell membranes assessed as stimulation of [35S]GTPgammaS binding at 1 uM preincubated for 20 mins followed by [35S]GTPgammaS addition and measured after 1 hr by scintillation counting analysis relative to control. The settings on record: Membrane, filed as agonist, time 80.0 min. The gist of the method:
as §1

For series [9], the target named is G-protein coupled receptor 183 (Mus musculus) (UniProt Q3U6B2). Nature of the series: Agonist activity at Go2-q-coupled mouse EBI2 expressed in COS7 cell membranes assessed as stimulation of [35S]GTPgammaS binding at 1 uM preincubated for 20 mins followed by [35S]GTPgammaS addition and measured after 1 hr by scintillation counting analysis relative to control. It is filed as functional. The settings on record: Membrane, filed as agonist, time 80.0 min. The gist of the method:
as §1

Series [10] in a line: Metabolic stability in mouse liver microsomes assessed as half life. It is filed as ADME, Microsome. (Liver microsomes are a subcellular fraction often used to study metabolism.)
Series [11] in a line: Metabolic stability in rat liver microsomes assessed as half life. It is filed as ADME, Microsome.
A short description of series [12]: Metabolic stability in human liver microsomes assessed as half life. It is filed as ADME, Microsome.
Series [13] can be described thus: Cmax in mouse at 20 mg/kg, ip. To be noted: in vivo. It is filed as ADME, organism-based. On the set-up: route intraperitoneal, dose 20 mg/kg.
A short description of series [14]: Tmax in mouse at 20 mg/kg, ip. It is filed as ADME, organism-based. To be noted: in vivo.
Series [15] in a line: AUClast in mouse at 20 mg/kg, ip. It is filed as ADME, organism-based. Also on record: route intraperitoneal, time 0 - last, dose 20 mg/kg. The settings on record: in vivo.
Series [16] can be described thus: Terminal half life in mouse at 20 mg/kg, ip. It is filed as ADME, organism-based. The settings on record: in vivo, read-out: beta t1/2 (converted).
Series [17] in a line: AUClast in mouse at 20 mg/kg, sc. It is filed as ADME, organism-based. Also on record: time 0 - last, route subcutaneous, dose 20 mg/kg. The settings on record: in vivo.
A short description of series [18]: Terminal half life in mouse at 20 mg/kg, sc. It is filed as ADME, organism-based. The settings on record: in vivo, read-out: beta t1/2 (converted).
The nature of series [19]: Elimination half-life in po dosed mouse. It is filed as ADME, organism-based. The settings on record: in vivo, read-out: beta t1/2 (converted).

T1 sequence (P32249 whole entry): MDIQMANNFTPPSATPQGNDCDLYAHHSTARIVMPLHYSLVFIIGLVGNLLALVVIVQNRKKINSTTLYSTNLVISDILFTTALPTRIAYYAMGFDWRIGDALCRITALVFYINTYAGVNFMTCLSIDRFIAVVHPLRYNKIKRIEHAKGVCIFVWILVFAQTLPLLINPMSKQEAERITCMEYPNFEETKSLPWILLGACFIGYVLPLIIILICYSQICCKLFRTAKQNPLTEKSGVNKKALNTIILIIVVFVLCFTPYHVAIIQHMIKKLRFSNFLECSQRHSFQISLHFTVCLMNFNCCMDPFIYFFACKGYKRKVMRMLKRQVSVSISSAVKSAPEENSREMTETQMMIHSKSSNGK
Sequence of G-protein coupled receptor 183 (Rattus norvegicus, UniProt D4A7K7) (D4A7K7 whole entry): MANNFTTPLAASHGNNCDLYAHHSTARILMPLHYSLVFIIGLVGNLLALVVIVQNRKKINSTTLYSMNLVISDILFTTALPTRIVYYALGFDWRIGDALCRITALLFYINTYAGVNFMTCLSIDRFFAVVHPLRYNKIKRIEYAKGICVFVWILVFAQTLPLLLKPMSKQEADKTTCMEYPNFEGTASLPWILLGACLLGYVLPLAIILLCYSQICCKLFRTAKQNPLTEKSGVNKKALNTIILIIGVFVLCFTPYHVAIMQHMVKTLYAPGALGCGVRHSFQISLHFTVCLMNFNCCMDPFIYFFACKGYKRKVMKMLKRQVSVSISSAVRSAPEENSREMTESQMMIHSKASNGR
Sequence of G-protein coupled receptor 183 (Rattus norvegicus) (D4A7K7 whole entry): as above
Sequence of G-protein coupled receptor 183 (Mus musculus, UniProt Q3U6B2) (Q3U6B2 whole entry): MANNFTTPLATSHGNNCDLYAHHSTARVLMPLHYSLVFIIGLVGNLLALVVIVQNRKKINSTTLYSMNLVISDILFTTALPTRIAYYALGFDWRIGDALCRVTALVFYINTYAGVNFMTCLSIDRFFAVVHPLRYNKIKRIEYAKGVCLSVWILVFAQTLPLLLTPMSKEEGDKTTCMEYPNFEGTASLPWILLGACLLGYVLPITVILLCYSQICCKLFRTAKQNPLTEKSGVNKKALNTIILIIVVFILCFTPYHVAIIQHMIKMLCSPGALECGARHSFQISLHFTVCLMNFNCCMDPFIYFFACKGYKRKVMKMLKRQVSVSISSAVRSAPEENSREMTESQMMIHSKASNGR
Sequence of G-protein coupled receptor 183 (Mus musculus) (Q3U6B2 whole entry): as above

By EC50 is commonly meant the concentration that produces a half-maximal response. For `CC(CO)CCC[C@@H](C)[C@H]1CC[C@H]2[C@H]3C(CC[C@]12C)[C@@]1(C)CC[C@H](O)CC1=C[C@@H]3O` (single isomer, unassigned), the 50% effective concentration (EC50) in series [1] is 51 nM.
One may read the Cmax as the maximum level reached in the sampled fluid or tissue. What is called Tmax is the time from dosing to the highest level. A word on the Emax: it is the maximal effect, on the per cent scale that the assay sets. What is called AUC(0-t) is the area under the concentration-time curve up to a stated or last time point. Lower therefore signals less exposure. For `C[C@H](CCCC(C)(C)O)[C@H]1CC[C@H]2[C@@H]3[C@H](O)C=C4C[C@@H](O)CC[C@]4(C)[C@H]3CC[C@]12C`, the Cmax in series [2] came to 4340 ng/mL; in [13], 4460 ng/mL. The Tmax in series [3] is 19.8 min; in series [14] it was 15 min. The 50% effective concentration (EC50) in series [4] was found to be 0.032 nM; in [5], 1.31 nM; in [6] it was 0.702 nM; in series [1], 0.14 nM. Moreover, the Emax in series [7], in [8] and in [9] was 100% each time. Besides, the half-life in series [10] was 11 min; in series [11] it was 15 min; in [12], 30 min; in [16] it was 24 min; in series [18], 30 min. The exposure AUC(0-t) in [15] stood at 2940 ng·h/mL; in series [17] it was 3140 ng·h/mL.
Turning to `CC(CO)CCC[C@@H](C)[C@H]1CC[C@H]2[C@H]3C(CC[C@]12C)[C@@]1(C)CC[C@H](O)CC1=C[C@H]3O` (single isomer, unassigned), the EC50 in series [1] came out at 1.3 nM.
On to `C[C@H](CCCC(C)(C)O)[C@H]1CC[C@H]2[C@H]3[C@H](CC[C@]12C)[C@@]1(C)CC[C@H](O)CC1=C[C@@]3(O)C(F)(F)F`, for which the EC50 in [4] is 4.1 nM; in series [5], 14.4 nM; in series [6], 14.4 nM. In addition, the Emax in series [7] is 100%; in [8], 88%; in [9], 60%.
`C[C@H](CCCC(C)(C)O)[C@H]1CC[C@H]2[C@@H]3[C@@H](O)C=C4C[C@@H](O)CC[C@]4(C)[C@H]3CC[C@]12C`: the half-maximal effective concentration (EC50) in series [1] was determined as 2.1 nM.
As to `C[C@H](CCCC(C)(C)O)[C@H]1CC[C@H]2[C@H]3[C@H](CC[C@]12C)[C@@]1(C)CC[C@H](O)CC1=C[C@]3(O)C(F)(F)F`, the figures for the concentration giving a half-maximal response (EC50) in series [4], in series [5] and in series [6] were 0.102 nM, 1.08 nM and 1.64 nM, respectively. Also, the values for the Emax in [7], in [8] and in [9] were 122%, 116% and 136%, respectively. In addition, the half-life in series [10] is > 180 min; in series [11], 31 min; in [12], 131 min; in [19] it was 600 min.
